Experimental data reported in ChEMBL document CHEMBL3091323, “Investigation of quinazolines as inhibitors of breast cancer resistance protein (ABCG2)” (Bioorg Med Chem, 2013).
Active and inactive are the calls of the source. The rule behind the calls is not given here.

Experiments:
[1] = target: T1, Broad substrate specificity ATP-binding cassette transporter ABCG2 (Homo sapiens, UniProt Q9UNQ0); assay: Inhibition of human BCRP expressed in MDCK2 cells assessed as pheophorbide A accumulation treated 30 mins before pheophorbide A addition measured up to 120 mins by flow cytometry; format: cell-based, MDCK-II
T1 sequence (Q9UNQ0 whole entry): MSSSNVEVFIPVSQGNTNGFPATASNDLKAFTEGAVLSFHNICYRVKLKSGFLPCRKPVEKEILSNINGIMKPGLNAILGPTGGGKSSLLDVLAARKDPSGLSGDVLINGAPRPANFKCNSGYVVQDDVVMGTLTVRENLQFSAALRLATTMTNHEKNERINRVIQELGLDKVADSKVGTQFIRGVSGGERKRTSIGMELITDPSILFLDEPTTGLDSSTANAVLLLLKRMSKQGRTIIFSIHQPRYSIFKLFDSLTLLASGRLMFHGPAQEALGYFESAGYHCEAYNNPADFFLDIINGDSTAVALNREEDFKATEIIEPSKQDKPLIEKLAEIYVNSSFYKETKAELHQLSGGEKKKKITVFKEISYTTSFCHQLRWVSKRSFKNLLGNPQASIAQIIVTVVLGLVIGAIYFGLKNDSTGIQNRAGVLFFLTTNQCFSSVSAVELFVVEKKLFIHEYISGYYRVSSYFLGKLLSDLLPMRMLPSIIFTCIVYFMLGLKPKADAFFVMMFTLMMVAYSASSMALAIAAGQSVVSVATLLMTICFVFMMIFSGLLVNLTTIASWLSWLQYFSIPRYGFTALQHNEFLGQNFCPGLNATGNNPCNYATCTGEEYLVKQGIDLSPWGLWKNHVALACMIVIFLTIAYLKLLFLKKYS

[2] = target: T1, Broad substrate specificity ATP-binding cassette transporter ABCG2; assay: Inhibition of human BCRP expressed in MDCK2 cells assessed as Hoechst 33342 accumulation treated 30 mins before Hoechst 33342 addition measured up to 120 mins by fluorescence assay; format: cell-based, MDCK-II
[3] = target: T2, ATP-dependent translocase ABCB1 (Homo sapiens, UniProt P08183); assay: Inhibition of MDR1 in human doxorubicin-resistant A2780adr cells assessed as Calcein AM accumulation treated 30 mins before Calcein AM addition measured up to 90 mins by fluorescence assay; format: cell-based, A2780 ADR
T2 sequence (P08183 whole entry): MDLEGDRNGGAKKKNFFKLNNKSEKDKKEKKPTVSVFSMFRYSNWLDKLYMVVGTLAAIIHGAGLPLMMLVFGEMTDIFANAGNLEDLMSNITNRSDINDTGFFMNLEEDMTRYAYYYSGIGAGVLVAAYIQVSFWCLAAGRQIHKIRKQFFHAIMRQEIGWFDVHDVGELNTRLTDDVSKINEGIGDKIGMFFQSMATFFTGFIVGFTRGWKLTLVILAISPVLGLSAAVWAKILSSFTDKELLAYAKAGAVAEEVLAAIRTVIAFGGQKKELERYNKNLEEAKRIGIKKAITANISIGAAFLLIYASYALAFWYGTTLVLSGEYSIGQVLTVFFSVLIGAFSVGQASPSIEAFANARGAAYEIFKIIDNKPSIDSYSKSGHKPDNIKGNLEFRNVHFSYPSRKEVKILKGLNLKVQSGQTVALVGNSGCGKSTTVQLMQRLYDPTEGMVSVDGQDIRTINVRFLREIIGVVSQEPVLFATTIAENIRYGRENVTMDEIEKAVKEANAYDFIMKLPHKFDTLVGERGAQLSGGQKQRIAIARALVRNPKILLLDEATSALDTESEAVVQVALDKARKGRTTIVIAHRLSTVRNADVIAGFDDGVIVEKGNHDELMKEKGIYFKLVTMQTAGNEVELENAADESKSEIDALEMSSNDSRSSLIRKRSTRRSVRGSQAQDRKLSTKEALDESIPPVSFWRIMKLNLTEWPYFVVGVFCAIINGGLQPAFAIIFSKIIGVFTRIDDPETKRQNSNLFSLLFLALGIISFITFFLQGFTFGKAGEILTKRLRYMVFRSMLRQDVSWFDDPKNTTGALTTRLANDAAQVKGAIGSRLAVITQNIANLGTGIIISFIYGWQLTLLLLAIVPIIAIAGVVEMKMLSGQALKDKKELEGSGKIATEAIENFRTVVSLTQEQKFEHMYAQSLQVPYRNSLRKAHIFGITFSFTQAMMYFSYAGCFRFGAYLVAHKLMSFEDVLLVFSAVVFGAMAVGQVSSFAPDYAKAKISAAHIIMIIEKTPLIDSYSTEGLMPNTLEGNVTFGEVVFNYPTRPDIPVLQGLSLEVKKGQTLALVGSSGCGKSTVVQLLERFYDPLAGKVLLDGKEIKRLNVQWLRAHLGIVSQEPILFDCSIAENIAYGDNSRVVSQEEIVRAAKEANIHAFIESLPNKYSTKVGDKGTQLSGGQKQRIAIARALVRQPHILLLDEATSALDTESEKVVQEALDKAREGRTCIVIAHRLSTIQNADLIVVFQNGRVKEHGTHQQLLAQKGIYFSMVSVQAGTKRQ

MDCK-II = assay: Increase of plasma membrane expression of BCRP expressing reporter gene GFP in BCRP-MDCK2 cells at 0.5 to 1.8 uM after 72 hrs by fluorescence assay; format: functional, cell-based; details: Canis lupus familiaris, in the assay text read “total expression” for “plasma membrane expression”
In short: (§1)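 MDCK II cells transfected with human wild-type BCRP cDNA C-terminally fused to GFP. Seeded at 100,000 cells/well and treated 4 h later at final 0.5, 1.0 and 1.8 µM for 72 h at 37 °C. Surface BCRP measured by 5D3 antibody binding (FL2, 585 nm) and total BCRP by GFP (FL1, 520 nm) on a flow cytometer, gated on scatter. Geometric means normalized to untreated cells as 100%.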

[4] = Reduction of plasma membrane expression of BCRP expressing reporter gene GFP in BCRP-MDCK2 cells at 0.5 to 1.8 uM after 72 hrs by fluorescence assay relative to control; format: functional, cell-based; design: scale not given: the % may be the effect or the level left; details: Canis lupus familiaris, MDCK-II; in short: as §1
[5] = Cytotoxicity against MDCK cells after 72 hrs by MTT assay; format: cell-based, Canis lupus familiaris; details: dog
In short: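 MTT assay in MDCK BCRP and parental MDCK cells: 2500 cells/well, 6 h attachment at 37 °C, 5% CO₂, compounds up to 100 µM for 72 h. MTT (5 mg/ml solution) added for 1 h, then lysis in DMSO. Absorbance read at 544 nm with 710 nm background correction. Controls were 10% DMSO medium and PBS only. GI₅₀ derived.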

[6] = target: Multidrug resistance-associated protein 1 (Homo sapiens, UniProt P33527); assay: (§2) Inhibition of MRP1 in human 2008 cells assessed as Calcein AM accumulation at 10 uM treated 30 mins before Calcein AM addition measured up to 90 mins by fluorescence assay relative to control; format: cell-based; details: human, 2008, 10 µM
Sequence of Multidrug resistance-associated protein 1 (P33527 whole entry): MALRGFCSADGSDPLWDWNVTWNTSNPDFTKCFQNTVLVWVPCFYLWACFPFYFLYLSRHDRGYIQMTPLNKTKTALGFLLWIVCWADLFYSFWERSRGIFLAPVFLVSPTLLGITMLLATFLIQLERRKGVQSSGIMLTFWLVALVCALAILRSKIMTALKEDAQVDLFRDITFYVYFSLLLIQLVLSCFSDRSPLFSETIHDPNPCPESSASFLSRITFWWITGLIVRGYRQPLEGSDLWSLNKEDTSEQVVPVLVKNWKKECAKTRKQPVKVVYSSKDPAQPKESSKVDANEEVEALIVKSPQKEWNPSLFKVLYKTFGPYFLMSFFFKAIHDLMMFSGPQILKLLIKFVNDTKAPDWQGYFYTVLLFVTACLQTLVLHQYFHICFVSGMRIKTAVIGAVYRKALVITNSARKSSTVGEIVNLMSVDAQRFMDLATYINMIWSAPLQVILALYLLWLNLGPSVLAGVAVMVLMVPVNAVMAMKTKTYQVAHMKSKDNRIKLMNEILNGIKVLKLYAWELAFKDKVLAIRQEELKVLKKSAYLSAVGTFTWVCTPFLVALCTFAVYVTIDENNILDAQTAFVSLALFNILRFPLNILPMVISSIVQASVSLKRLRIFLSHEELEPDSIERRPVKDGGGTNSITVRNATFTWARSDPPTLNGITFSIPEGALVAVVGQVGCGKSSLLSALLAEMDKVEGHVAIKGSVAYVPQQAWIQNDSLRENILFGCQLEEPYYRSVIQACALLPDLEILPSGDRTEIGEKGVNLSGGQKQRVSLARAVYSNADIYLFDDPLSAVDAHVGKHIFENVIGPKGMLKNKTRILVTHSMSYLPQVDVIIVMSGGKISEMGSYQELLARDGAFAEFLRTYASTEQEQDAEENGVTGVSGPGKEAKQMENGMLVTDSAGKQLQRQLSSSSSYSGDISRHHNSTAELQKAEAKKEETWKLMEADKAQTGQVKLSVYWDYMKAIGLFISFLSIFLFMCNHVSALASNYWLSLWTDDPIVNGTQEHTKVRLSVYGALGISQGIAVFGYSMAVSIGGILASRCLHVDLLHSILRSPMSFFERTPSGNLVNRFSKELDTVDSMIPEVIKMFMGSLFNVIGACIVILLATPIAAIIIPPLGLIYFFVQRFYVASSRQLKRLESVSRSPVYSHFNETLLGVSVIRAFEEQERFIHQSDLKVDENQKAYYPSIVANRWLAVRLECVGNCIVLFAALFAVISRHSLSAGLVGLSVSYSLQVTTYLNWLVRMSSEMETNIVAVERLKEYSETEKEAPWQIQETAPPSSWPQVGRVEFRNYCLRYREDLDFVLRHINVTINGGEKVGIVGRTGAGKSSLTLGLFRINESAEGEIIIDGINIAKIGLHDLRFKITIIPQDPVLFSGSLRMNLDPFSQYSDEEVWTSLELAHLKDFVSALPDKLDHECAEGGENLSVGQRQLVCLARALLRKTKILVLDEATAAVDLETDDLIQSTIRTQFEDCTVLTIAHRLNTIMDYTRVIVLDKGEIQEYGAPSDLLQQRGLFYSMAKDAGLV

[7] = target: T2, ATP-dependent translocase ABCB1; assay: (§3) Inhibition of MDR1 in human doxorubicin-resistant A2780adr cells assessed as Calcein AM accumulation at 10 uM treated 30 mins before Calcein AM addition measured up to 90 mins by fluorescence assay relative to control; format: cell-based, A2780 ADR; details: a2780 adr, 10 µM
MRP1 = MRP1 (Homo sapiens, UniProt P33527); assay: as §2; format: cell-based; details: human, 2008 cells, probe Calcein AM
Sequence of MRP1 (P33527 whole entry): as above

MDR1 = MDR1 (Homo sapiens, UniProt P08183); assay: as §3; format: cell-based, A2780 ADR; details: doxorubicin-resistant A2780adr cells, probe Calcein AM
Sequence of MDR1 (P08183 whole entry): as the sequence (P08183 whole entry) above

BCRP = assay: Therapeutic index, ratio of GI50 for MDCK cells to IC50 for human BCRP expressed in MDCK2 cells; details: dog
[8] = target: T1, Broad substrate specificity ATP-binding cassette transporter ABCG2; assay: Reversal of human BCRP-mediated multidrug resistant in MDCK2 cells assessed as increase of Hoechst 33342-induced cytotoxicity at 1 to 5 uM after 72 hrs by MTT assay; format: cell-based; details: mdck-ii
In short: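 MDR reversal by MTT assay in MDCK BCRP cells with compounds at final 1 µM and 5 µM. Dose–response curves to Hoechst 33342 were compared with and without inhibitor and against sensitive MDCK cells. Conditions as for the MTT cytotoxicity assay: 2500 cells/well, 72 h, absorbance at 544/710 nm.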

| IC50 [1] | IC50 [2] | inhibition at 90 min, 10 µM (MRP1) | inhibition at 90 min, 10 µM (MDR1) | Structure (SMILES) | other results |
| --- | --- | --- | --- | --- | --- |
| 0.32 µM | 0.33 µM |  |  | COc1cc2nc(Nc3cccc([N+](=O)[O-])c3)nc(Nc3cccc([N+](=O)[O-])c3)c2cc1OC |  |
| 0.47 µM | 0.48 µM |  |  | COc1cc2nc(Nc3cccc(C#N)c3)nc(Nc3cccc(C#N)c3)c2cc1OC |  |
| 0.61 µM | 0.8 µM |  |  | COc1cc2nc(Nc3cccc(C(F)(F)F)c3)nc(Nc3cccc(C(F)(F)F)c3)c2cc1OC |  |
|  |  |  |  | Brc1cccc(Nc2nc(-c3ccccc3)nc3ccccc23)c1 | IC50 [3]: 12.4 µM |
| 1.55 µM | 0.94 µM |  |  | FC(F)(F)c1cccc(Nc2ncnc3ccccc23)c1 |  |
|  |  |  |  | COc1cc2ncnc(Nc3ccc(F)c(Cl)c3)c2cc1OCCCN1CCOCC1 [GEFITINIB] | Activity (MDCK-II): Active; Activity [4]: Active; GI50 at 72 h [5]: 1.45 µM |
|  |  |  |  | O=[N+]([O-])c1cccc(Nc2nc(-c3ccccc3)nc3ccccc23)c1 | Activity (MDCK-II): Active; Activity [4]: inactive; GI50 at 72 h [5]: 67.8 µM; inhibition (INH) [6]: Not Active; inhibition (INH) [7]: Not Active |
| 4.09 µM | 1.99 µM | > 50% | > 50% | COc1ccc(-c2nc(Nc3ccccc3)c3ccccc3n2)cc1OC |  |
| 1.55 µM | 0.64 µM | > 50% | > 50% | COc1ccc(-c2nc(Nc3ccccc3[N+](=O)[O-])c3ccccc3n2)cc1OC |  |
| 0.91 µM | 0.81 µM |  |  | COc1cc2ncnc(Nc3cccc([N+](=O)[O-])c3)c2cc1OC | Activity (MDCK-II): inactive; Activity [4]: 60%; selectivity ratio (BCRP): 1.85; GI50 at 72 h [5]: 1.5 µM |
| 0.11 µM | 0.14 µM | > 50% | > 50% | COc1ccc(-c2nc(Nc3cccc(O)c3)c3ccccc3n2)cc1OC | selectivity ratio (BCRP; mdck2): 33; GI50 at 72 h [5]: 4.61 µM; IC50 [3]: 18.2 µM |
| 1.48 µM | 1.08 µM |  |  | Brc1cccc(Nc2ncnc3ccccc23)c1 |  |
| 3.79 µM | 7.38 µM |  |  | COc1ccc(Nc2ncnc3cc(OC)c(OC)cc23)cc1OC |  |
|  |  | > 50% | > 50% | COc1ccc(-c2nc(Nc3cccc(C#N)c3)c3ccccc3n2)cc1OC |  |
|  |  | > 50% | > 50% | COc1ccc(-c2nc(Nc3cccc([N+](=O)[O-])c3)c3ccccc3n2)cc1OC | Activity (MDCK-II): Active; Activity [4]: 75%; GI50 at 72 h [5]: 20.8 µM; IC50 [3]: 9.56 µM |
| 0.86 µM | 0.67 µM |  |  | COc1cc2nc(Nc3cccc(Br)c3)nc(Nc3cccc(Br)c3)c2cc1OC |  |

| IC50 [1] | IC50 [2] | inhibition at 90 min, 10 µM (MRP1) | inhibition at 90 min, 10 µM (MDR1) | Structure (SMILES) | other results |
| --- | --- | --- | --- | --- | --- |
| 0.61 µM | 0.42 µM | > 50% | > 50% | COc1ccc(Nc2nc(-c3ccc(OC)c(OC)c3)nc3ccccc23)cc1OC | IC50 [3]: 3.49 µM |
| 0.89 µM | 1.13 µM |  |  | O=[N+]([O-])c1cccc(Nc2ncnc3ccccc23)c1 | Activity (MDCK-II): Active; Activity [4]: inactive; selectivity ratio (BCRP): 16; GI50 at 72 h [5]: 18.3 µM |
| 1.98 µM | 2.4 µM |  |  | COc1cc2ncnc(Nc3cccc(C(F)(F)F)c3)c2cc1OC |  |
| 0.68 µM | 0.47 µM | > 50% | > 50% | COc1ccc(-c2nc(Nc3ccc(O)cc3)c3ccccc3n2)cc1OC |  |
| 3.38 µM | 4.79 µM |  |  | COc1ccc(Nc2ncnc3ccccc23)cc1OC |  |
| 2.03 µM | 1.18 µM |  |  | N#Cc1cccc(Nc2ncnc3ccccc23)c1 |  |
| 2.32 µM | 1.73 µM |  |  | COc1cc2ncnc(Nc3cccc(Br)c3)c2cc1OC |  |
| 2.46 µM | 2.92 µM |  |  | COc1cc2ncnc(Nc3ccc([N+](=O)[O-])cc3)c2cc1OC |  |
| 1.52 µM | 1.74 µM |  |  | COc1ccc(Nc2nc(Nc3ccc(OC)c(OC)c3)c3cc(OC)c(OC)cc3n2)cc1OC |  |
| 0.29 µM | 0.26 µM | > 50% | > 50% | COc1ccc(-c2nc(Nc3ccccc3O)c3ccccc3n2)cc1OC |  |
| 0.4 µM | 0.29 µM | > 50% | > 50% | COc1ccc(-c2nc(Nc3cccc(Br)c3)c3ccccc3n2)cc1OC | IC50 [3]: 11.8 µM |
| 0.24 µM | 0.3 µM | > 50% | > 50% | COc1ccc(-c2nc(Nc3cccc(C(F)(F)F)c3)c3ccccc3n2)cc1OC |  |
|  | 0.15 µM |  |  | Oc1cccc(Nc2nc(-c3ccccc3)nc3ccccc23)c1 | Activity [8]: Active; selectivity ratio (BCRP; mdck2): 340; GI50 at 72 h [5]: 51.1 µM; inhibition (INH) [6]: Not Active; inhibition (INH) [7]: Not Active |
| 3.97 µM | 3.8 µM |  |  | COc1cc2ncnc(Nc3ccccc3[N+](=O)[O-])c2cc1OC |  |
| 0.93 µM | 1.06 µM |  |  | COc1cc2ncnc(Nc3cccc(C#N)c3)c2cc1OC |  |
